Measured values from different studies.
Organism: Pseudomonas aeruginosa
Effect on: microbial growth

O=C(CCc1ccc(O)c(O)c1)NCCCCCCCC[P+](c1ccccc1)(c1ccccc1)c1ccccc1.[Br-] — MIC (broth dilution; ATCC27853; 18 h): > 32 µg/mL
N=C(N)NN=Cc1ccc(OC/C=C\COc2ccc(C=NNC(=N)N)cc2)cc1 — MIC (PA14; 16 h): ≤ 51 µg/mL
CC1(C)SC2C(NC(=O)C(NC(=O)C3=C(O)C(c4ccccc4)NC3=O)c3ccccc3)C(=O)N2C1C(=O)O (stereo not shown) — MIC: 50 µg/mL
CC(C)Oc1c(NC(=O)c2ccc(NC(=O)[C@H](CC(N)=O)NC(=O)c3ccc(NC(=O)c4cccc(N)c4)cc3)cc2)ccc(C(=O)Nc2ccc(C(=O)O)cc2)c1O — MIC (PA14): > 64 µg/mL
Cc1nc(Cl)c2c(c1O)C(=O)C1=C(O)[C@]3(O)C(=O)C(C(N)=O)=C(O)[C@@H](N(C)C)[C@@H]3C[C@@H]1C2.Cl — MIC (broth dilution; ATCC27853): > 32 µg/mL
C[C@H]1COc2c(N3CCN(C)CC3)c(F)cc3c(=O)c(C(=O)O)cn1c23 — MIC (broth dilution): 138 µM
Cc1ccc(C)n1-c1ccc(C(=O)NNC=O)cc1 — MIC (broth dilution; ATCC10145; 18 h): 125 µg/mL
NC1CCCCc2c1[nH]c1ccc(Br)cc21 (stereo not shown) — MIC (broth dilution; PAO1; 18 h): 128 µg/mL
CC(=O)NCN1N=C(C)C(=NNn2c(-c3ccccc3)nc3ccccc3c2=O)C1=O — MIC (broth dilution; 24 h): 59.9 µM
CCCCCCC/C=C/C(=O)N1C(=O)/C(=C(\O)c2ccc(F)cc2)C(=O)C1CC(C)C (stereo not shown) — MIC (PA01): > 200 µg/mL
Fc1ccc(NCc2ccc(Oc3ccccn3)cc2)cc1 — MIC: > 12.5 µg/mL
CC(C)(C)Oc1ccc(CC2NC(=O)C(C(=O)NC(C(=O)NC3C(=O)N4C3SC(C)(C)C4C(=O)O)c3ccccc3)=C2O)cc1 (stereo not shown) — MIC: 12.5 µg/mL
O=C(O)c1cn(C2CC2)c2cc(N3CCNCC3)c(F)cc2c1=O — MIC (broth dilution; ATCC10145; 18 h): > 5 µg/mL
COc1c(C)c(OC(C)=O)c(C)c(OC(C)=O)c1C(=O)/C=C/c1ccccc1 — MIC (broth dilution; ATCC27853): 5000 µg/mL
CCCc1nc(N(C)C)c2c(c1O)C(=O)C1=C(O)[C@]3(O)C(=O)C(C(N)=O)=C(O)[C@@H](N(C)C)[C@@H]3C[C@@H]1C2.Cl.Cl — MIC (broth dilution; ATCC27853): > 32 µg/mL
C[C@H]1[C@H](NC(=O)/C(=N\OC(C)(C)C(=O)O)c2csc(N)n2)C(=O)N1S(=O)(=O)O — MIC (agar dilution; ATCC27): 4 µg/mL
Cc1ccc(C)n1-c1ccc(-c2nnc(S)s2)cc1 — MIC (broth dilution; ATCC10145; 18 h): 2 µg/mL
CNC(C)C1CCC(N)C(OC2C(N)CC(N)C(OC3OCC(C)(O)C(NC)C3O)C2O)O1 (stereo not shown) — MIC (broth dilution; PAO1): 4 µg/mL
CC(C)Oc1c(NC(=O)c2ccc(NC(=O)[C@H](CC(N)=O)NC(=O)c3ccc(NC(=O)c4ccc(C#N)cc4)cc3)cc2)ccc(C(=O)Nc2cccc(C(=O)O)c2)c1O — MIC (PA14): > 64 µg/mL
O=C1C[C@@H](c2ccc(O)cc2)Oc2cc(O)cc(O)c21 — MIC (broth dilution; PAO1): 128 µg/mL
Cc1ccc2nc(-c3ccc([N+](=O)[O-])cc3)n(Cc3ccccc3Cl)c2c1 — MIC (broth dilution; ATCC27853): 256 µg/mL
CCCC(=O)Oc1c(C)c(O)c(C(=O)/C=C/c2ccccc2)c(OC)c1C — MIC (broth dilution; ATCC27853): 5000 µg/mL
CC(C)Oc1c(NC(=O)c2ccc(NC(=O)[C@H](CC(N)=O)NC(=O)c3ccc(NC(=O)c4ccc(C(F)(F)F)cc4)cc3)cc2)ccc(C(=O)Nc2ccc(C(=O)O)cc2)c1O — MIC (PA14): > 64 µg/mL
CN(C)[C@@H]1C(O)=C(C(N)=O)C(=O)[C@@]2(O)C(O)=C3C(=O)c4c(O)cnc(-c5ccccc5)c4C[C@H]3C[C@@H]12.Cl.Cl — MIC (broth dilution; ATCC27853): > 32 µg/mL
CCCCC(=O)N1C(=O)/C(=C(/C)O)C(=O)C1CC(C)C (stereo not shown) — MIC (PA01): > 200 µg/mL
Clc1ccc(NCc2ccc(Oc3ccccn3)cc2)cc1 — MIC: > 25 µg/mL
CC(C)Oc1c(N)ccc(C(=O)Nc2ccc(C(=O)N[C@@H](CC(N)=O)C(=O)Nc3ccc(C(=O)Nc4ccc(C(=O)Nc5ccc(C(=O)O)cc5)c(O)c4OC(C)C)cc3)cc2)c1O — MIC (PA14): 32 µg/mL
Cc1c(CN(C)C(=O)/C=C/c2cnc3c(c2)CC(NC(=O)OC(C)(C)C)C(=O)N3)oc2ccccc12 (stereo not shown) — MIC (broth dilution; PA01): > 32 µg/mL
CN(C)C1CN(Cc2ccc3cc4c(c(O)c3c2)C(=O)C2=C(O)[C@]3(O)C(=O)C(C(N)=O)=C(O)[C@@H](N(C)C)[C@@H]3C[C@@H]2C4)C1 — MIC (broth dilution; ATCC27853): 32 µg/mL
CCCCCCC/C=C/C(=O)N1C(=O)/C(=C(\O)c2ccncc2)C(=O)C1CC(C)C (stereo not shown) — MIC (PA01): > 200 µg/mL
O=C(CCCCCCCC[P+](c1ccccc1)(c1ccccc1)c1ccccc1)Nc1cc(O)c(O)c(O)c1.[Br-] — MIC (broth dilution; ATCC27853; 18 h): > 32 µg/mL
CN(C)CCCNc1nc(Cl)c2c(c1O)C(=O)C1=C(O)[C@]3(O)C(=O)C(C(N)=O)=C(O)[C@@H](N(C)C)[C@@H]3C[C@@H]1C2.Cl — MIC (broth dilution; ATCC27853): > 32 µg/mL
CCCCCCCC(=O)Oc1c(C)c(O)c(C(=O)/C=C/c2ccccc2)c(OC)c1C — MIC (broth dilution; ATCC27853): 5000 µg/mL
CCCCCCC#Cc1cncc(-c2nnc(SCc3ccc(C#N)cc3)n2C)c1 — MIC: ≥ 20 µg/mL
CC1=NN(CNc2ccccc2)C(=O)C1=NNn1c(-c2ccccc2)nc2ccccc2c1=O — MIC (broth dilution; 24 h): 111 µM
O=[N+]([O-])c1ccc(-c2nc3cccc(O)c3[nH]2)o1 — MIC (broth dilution; ATCC27853): > 64 µg/mL
O=C(Nc1ccc(F)c(Cl)c1)c1cc(Cl)ccc1O — MIC (broth dilution; ATCC27853): > 64 µg/mL
CC(C)Oc1c(NC(=O)c2ccc(NC(=O)[C@H](CC(N)=O)NC(=O)c3ccc(NC(=O)c4ccc(NC(=O)c5ccc([N+](=O)[O-])cc5)cc4)cc3)cc2)ccc(C(=O)Nc2ccc(C(=O)O)cc2)c1O — MIC (PA14): > 64 µg/mL
CC(C)CNc1nc(Cl)c2c(c1O)C(=O)C1=C(O)[C@]3(O)C(=O)C(C(N)=O)=C(O)[C@@H](N(C)C)[C@@H]3C[C@@H]1C2.Cl.Cl.Cl — MIC (broth dilution; ATCC27853): > 32 µg/mL
CCCCCCC#Cc1cncc(-c2nnc(SCc3ccc([N+](=O)[O-])cc3)n2C)c1 — MIC: ≥ 20 µg/mL
CN(C)[C@@H]1C(O)=C(C(N)=O)C(=O)[C@@]2(O)C(O)=C3C(=O)c4c(cc5ccccc5c4O)C[C@H]3C[C@@H]12 — MIC (broth dilution; ATCC27853): 32 µg/mL
CC(C)Oc1c(NC(=O)c2ccc(NC(=O)[C@H](CC(N)=O)NC(=O)c3ccc(NC(=O)c4ccc(C#N)cc4)cc3)cc2)ccc(C(=O)Nc2ccncc2)c1O — MIC (PA14): > 64 µg/mL
O=C(CCCCCCCC[P+](c1ccccc1)(c1ccccc1)c1ccccc1)Nc1ccc(O)c(O)c1.[Br-] — MIC (broth dilution; ATCC27853; 18 h): > 32 µg/mL
Clc1ccccc1NCc1ccc(Oc2ccccn2)cc1 — MIC: > 25 µg/mL
COc1ccc(-c2nc3ccccc3n2Cc2ccccc2)cc1OC — MIC (broth dilution; ATCC27853): 256 µg/mL
CC(C)Oc1c(NC(=O)c2ccc(NC(=O)[C@H](CC(N)=O)NC(=O)c3ccc(NC(=O)c4ccc(N)cc4)cc3)cc2)ccc(C(=O)Nc2ccc(C(=O)O)cc2)c1O — MIC (PA14): > 64 µg/mL
CN(C)[C@@H]1C(O)=C(C(N)=O)C(=O)[C@@]2(O)C(O)=C3C(=O)c4c(cc5ccc(-c6cccnc6)cc5c4O)C[C@H]3C[C@@H]12 — MIC (broth dilution; ATCC27853): 32 µg/mL
CC(C)Oc1c(NC(=O)c2ccc(NC(=O)[C@H](CC(N)=O)NC(=O)c3ccc(NC(=O)c4ccccc4[N+](=O)[O-])cc3)cc2)ccc(C(=O)Nc2ccc(C(=O)O)cc2)c1O — MIC (PA14): > 64 µg/mL
CC1=NN(CNC(=O)c2ccccc2)C(=O)C1=NNn1c(-c2ccccc2)nc2ccccc2c1=O — MIC (broth dilution; 24 h): 51.9 µM
